Calls of active or inactive are those of the source. No cut-off for these calls is given here.
Legend:
[1] = n-Octanol-buffer partition coefficient, log D of the compound at pH 7.4 by shake-flask method
Cavia porcellus [2] = assay: Inhibition of ovalbumin-induced lung eosinophilia in Dunkin-Hartley guinea pig at 0.3 umol/kg administered intratracheally 2 hrs before ovalbumin challenge; format: functional; conditions: inhaled or nasal
Method in brief: (§1)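 Sensitized guinea pigs challenged on day 20 after first sensitization with a 1 h aerosol of OVA (10 μg/mL in saline); sham group received saline aerosol. Compound given intratracheally as a dry powder formulation 2 h or 24 h before challenge. Read-out was airway/lung eosinophil influx.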

[3] = target: T1, cGMP-dependent 3',5'-cyclic phosphodiesterase (Homo sapiens, UniProt O00408); assay: Inhibition of human platelet PDE2
Method in brief: (§2)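 Radiometric two-step assay (modified Thompson–Appleman). PDE1 from bovine brain; PDE2, PDE3, PDE5 from human platelets; PDE6 from bovine retina. Compound tested in duplicate at five concentrations, starting at 30 μM with 1:10 serial dilution, 1% final DMSO.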

[4] = Inhibition of bovine brain PDE1; set-up: species or system Bos taurus; method in brief: as §2
[5] = Metabolic stability in human plasma assessed as compound remaining at 5 uM after 1 hr by LC-MS/MS analysis; format: ADME, cell-free; conditions: read-out: Stability
Method in brief: (§3)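 Compound from 5 mM DMSO stock added to plasma at 5 μM final and incubated at 37 °C up to 120 min. Aliquots taken at 0, 15, 30, 60, 90, 120 min and quenched with 2 volumes of chilled acetonitrile, then centrifuged.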

[6] = Metabolic stability in rat plasma assessed as compound remaining at 5 uM after 1 hr by LC-MS/MS analysis; format: ADME, cell-free; conditions: read-out: Stability; method in brief: as §3
[7] = Half life in human lung S9 fraction; format: ADME, tissue-based
Method in brief: (§4)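 Lung S9 fraction (0.5 mg protein/mL) incubated in duplicate with compound at 1 μM in Dulbecco's buffer pH 7.4, 37 °C, with 1 mM NADPH. Samples taken at 0, 15, 30, 60 min and quenched in ice-cold acetonitrile; unchanged compound measured by LC−MS/MS. Controls were no-NADPH and buffer-only incubations; 7-ethoxyresorufin 1 μM served as phase I positive control.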

Cavia porcellus [8] = assay: Inhibition of ovalbumin-induced lung eosinophilia in Dunkin-Hartley guinea pig at 0.01 umol/kg administered intratracheally 2 hrs before ovalbumin challenge; format: functional; conditions: inhaled or nasal; method in brief: as §1
U-937 [9] = assay: Selectivity ratio of IC50 for human platelet PDE3 to IC50 for PDE4 isolated from human U937 cells; format: cell-based
Method in brief: (§5)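 PDE1 from bovine brain, PDE6 from bovine retina, PDE2/3/5 from human platelets. Each was tested in a radiometric two-step assay at five concentrations, in duplicate, starting at 30 μM with 1:10 serial dilution and 1% DMSO. […] Ratio = PDEx IC50 / PDE4 IC50.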

Phosphodiesterase 3 [10] = target: T2, Phosphodiesterase 3 (Homo sapiens, UniProt Q14432+Q13370); assay: Inhibition of human platelet PDE3; method in brief: as §2
[11] = Plasma protein binding in human at 5 uM after 5 hrs by LC-MS/MS analysis; format: ADME, cell-free; conditions: read-out: PPB (converted)
Method in brief: (§6)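 Equilibrium dialysis: plasma spiked at 5 μM (from 500 μM stock) dialysed against phosphate buffer pH 7.4 for 5 h at 37 °C with slow rotation. Samples extracted with ACN/MeOH containing verapamil internal standard, centrifuged, and analysed by LC−MS/MS.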

Phosphodiesterase 4 [12] = target: T3, Phosphodiesterase 4 (Homo sapiens, UniProt P27815+Q08499+Q07343+Q08493); assay: Inhibition of PDE4 activity in human PBMC assessed as inhibition of LPS-induced TNFalpha release after 18 hrs by ELISA
Method in brief: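 Human PBMCs plated at 10^5 cells/well in RPMI 1640 without phenol red plus 10% FBS, at 37 °C, 5% CO2. Compound added at 10^-15 to 10^-6 M (final DMSO 0.2%), with E. coli LPS at 3 ng/mL final, for 18 h. TNFα in supernatant measured by paired-antibody ELISA. IC50 from four-parameter logistic nonlinear regression, reported with 95% confidence intervals.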

[13] = Metabolic stability in rat lung S9 fraction assessed as compound remaining at 1 uM after 1 hr by LC-MS/MS analysis; format: ADME; conditions: read-out: Stability; method in brief: as §4
Cavia porcellus [14] = assay: Inhibition of ovalbumin-induced lung eosinophilia in Dunkin-Hartley guinea pig at 1 umol/kg administered intratracheally 2 hrs before ovalbumin challenge; format: functional; conditions: inhaled or nasal; method in brief: as §1
[15] = Half life in rat lung slices at 1 uM after 2 hrs by LC-MS/MS analysis; format: ADME, tissue-based
Method in brief: (§7)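 Fresh lung slices preincubated 1 h at 37 °C under 95% O2/5% CO2 in DMEM/F12 with 10% FCS, then incubated with compound at 1 μM in MEM-Earle without phenol red for up to 2 h. Three replicates for human slices, four for rat. Compound measured by LC−MS/MS at 0, 20, 40, 60, 90, 120 min; testosterone (n = 2) checked slice viability.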

U-937 [16] = assay: Selectivity ratio of IC50 for bovine retina PDE6 to IC50 for PDE4 isolated from human U937 cells; format: cell-based; method in brief: as §5
Cavia porcellus [17] = assay: Inhibition of ovalbumin-induced lung eosinophilia in Dunkin-Hartley guinea pig at 0.01 to 3 umol/kg administered intratracheally 24 hrs before ovalbumin challenge; format: functional, organism-based; method in brief: as §1
[18] = Metabolic stability in human lung S9 fraction assessed as compound remaining at 1 uM after 1 hr by LC-MS/MS analysis; format: ADME; conditions: read-out: Stability; method in brief: as §4
Cavia porcellus [19] = assay: Inhibition of ovalbumin-induced lung eosinophilia in Dunkin-Hartley guinea pig at 3 umol/kg administered intratracheally 2 hrs before ovalbumin challenge; format: functional; conditions: inhaled or nasal; method in brief: as §1
[20] = Half life in rat lung S9 fraction; format: ADME, tissue-based; method in brief: as §4
Cavia porcellus [21] = assay: Inhibition of ovalbumin-induced lung eosinophilia in Dunkin-Hartley guinea pig administered intratracheally 2 hrs before ovalbumin challenge; format: functional; method in brief: as §1
[22] = Apparent permeability across human Caco2 cells at 10 uM after 2 hrs by LC-MS/MS analysis; format: ADME, cell-based; conditions: Caco-2
Method in brief: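 Caco-2 cells cultured 24 h, then switched to enterocyte differentiation medium for 3 days to form monolayers. Test compound 10 μM in DMEM (1% DMSO) added apically; apical pH 6.5, basolateral pH 7.4. After 2 h at 37 °C, apical, basolateral and starting solutions quantified by LC−MS/MS. Papp (nm/s) = flux/initial donor concentration; caffeine and cimetidine run as references.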

[23] = Plasma protein binding in rat at 5 uM after 5 hrs by LC-MS/MS analysis; format: ADME, cell-free; conditions: read-out: PPB (converted); method in brief: as §6
Cavia porcellus [24] = assay: Inhibition of ovalbumin-induced lung eosinophilia in Dunkin-Hartley guinea pig at 0.1 umol/kg administered intratracheally 2 hrs before ovalbumin challenge; format: functional; conditions: inhaled or nasal; method in brief: as §1
U-937 [25] = assay: Selectivity ratio of IC50 for human platelet PDE5 to IC50 for PDE4 isolated from human U937 cells; format: cell-based; method in brief: as §5
Phosphodiesterase 4 [26] = target: T3, Phosphodiesterase 4; assay: Inhibition of PDE4 isolated from human U937 cells assessed as […] by LANCE assay; format: cell-free; conditions: u-937
[27] = target: 3',5'-cyclic-AMP phosphodiesterase 4B (Homo sapiens) (UniProt Q07343); conditions: Sf9
U-937 [28] = assay: Selectivity ratio of IC50 for human platelet PDE2 to IC50 for PDE4 isolated from human U937 cells; format: cell-based; method in brief: as §5
[29] = target: 3',5'-cyclic-AMP phosphodiesterase 4D (Homo sapiens) (UniProt Q08499); conditions: Sf9
[30] = Permeability across apical to basolateral side in human Calu3 cells at 1.5 to 7 uM up to 120 mins by LC-MS/MS analysis; format: ADME, cell-based; conditions: calu-3, 2 h
Method in brief: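 Calu-3 cells grown on Transwell filters in MEM at 37 °C, 5% CO2, for 3 days plus a further 11–27 days until confluent. Compound added apically at 1.5, 3.5 and 7 μM. Receiver compartment sampled at 0, 30, 60, 90, 120 min; quantified by LC−MS/MS.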

[31] = Inhibition of bovine retina PDE6; set-up: species or system Bos taurus; method in brief: as §2
U-937 [32] = assay: Selectivity ratio of IC50 for bovine brain PDE1 to IC50 for PDE4 isolated from human U937 cells; format: cell-based; method in brief: as §5
[33] = Metabolic stability in lung parenchyma of COPD patients under hydrolytic/proteolytic condition; format: ADME, tissue-based; conditions: human
[34] = Half life in human lung slices at 1 uM after 2 hrs by LC-MS/MS analysis; format: ADME, tissue-based; method in brief: as §7
[35] = target: T1, cGMP-dependent 3',5'-cyclic phosphodiesterase; assay: Inhibition of human platelet PDE2 at 10 uM
[36] = target: cGMP-specific 3',5'-cyclic phosphodiesterase PDE5 (Homo sapiens) (UniProt O76074); assay: Inhibition of human platelet PDE5 at 10 uM
Phosphodiesterase 3 [37] = target: T2, Phosphodiesterase 3; assay: Inhibition of human platelet PDE3 at 10 uM

T1 sequence (O00408 whole entry): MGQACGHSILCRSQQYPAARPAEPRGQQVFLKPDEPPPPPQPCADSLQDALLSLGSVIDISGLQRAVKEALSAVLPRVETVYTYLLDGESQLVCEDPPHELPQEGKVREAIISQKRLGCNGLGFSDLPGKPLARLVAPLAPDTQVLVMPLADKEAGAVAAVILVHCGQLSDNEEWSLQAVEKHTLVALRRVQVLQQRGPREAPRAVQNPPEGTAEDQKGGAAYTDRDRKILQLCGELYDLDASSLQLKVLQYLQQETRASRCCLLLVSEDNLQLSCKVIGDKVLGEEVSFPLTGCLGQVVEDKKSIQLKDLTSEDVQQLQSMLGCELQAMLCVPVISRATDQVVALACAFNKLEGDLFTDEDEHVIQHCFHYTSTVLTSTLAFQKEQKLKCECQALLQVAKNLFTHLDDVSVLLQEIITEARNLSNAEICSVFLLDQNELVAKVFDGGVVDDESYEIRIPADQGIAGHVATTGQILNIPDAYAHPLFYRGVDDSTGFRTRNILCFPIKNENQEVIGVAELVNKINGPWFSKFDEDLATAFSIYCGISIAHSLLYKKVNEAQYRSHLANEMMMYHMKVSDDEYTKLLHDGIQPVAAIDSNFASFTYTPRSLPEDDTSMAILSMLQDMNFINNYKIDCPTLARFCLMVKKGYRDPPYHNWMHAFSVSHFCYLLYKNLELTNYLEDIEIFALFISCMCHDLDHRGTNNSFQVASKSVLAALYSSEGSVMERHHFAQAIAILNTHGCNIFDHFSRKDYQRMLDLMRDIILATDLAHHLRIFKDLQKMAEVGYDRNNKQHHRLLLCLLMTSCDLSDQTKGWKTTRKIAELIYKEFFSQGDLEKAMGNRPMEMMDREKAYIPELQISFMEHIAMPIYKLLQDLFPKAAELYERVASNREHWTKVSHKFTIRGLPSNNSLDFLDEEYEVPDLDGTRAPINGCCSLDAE
3',5'-cyclic-AMP phosphodiesterase 4B (Homo sapiens), sequence (Q07343 whole entry): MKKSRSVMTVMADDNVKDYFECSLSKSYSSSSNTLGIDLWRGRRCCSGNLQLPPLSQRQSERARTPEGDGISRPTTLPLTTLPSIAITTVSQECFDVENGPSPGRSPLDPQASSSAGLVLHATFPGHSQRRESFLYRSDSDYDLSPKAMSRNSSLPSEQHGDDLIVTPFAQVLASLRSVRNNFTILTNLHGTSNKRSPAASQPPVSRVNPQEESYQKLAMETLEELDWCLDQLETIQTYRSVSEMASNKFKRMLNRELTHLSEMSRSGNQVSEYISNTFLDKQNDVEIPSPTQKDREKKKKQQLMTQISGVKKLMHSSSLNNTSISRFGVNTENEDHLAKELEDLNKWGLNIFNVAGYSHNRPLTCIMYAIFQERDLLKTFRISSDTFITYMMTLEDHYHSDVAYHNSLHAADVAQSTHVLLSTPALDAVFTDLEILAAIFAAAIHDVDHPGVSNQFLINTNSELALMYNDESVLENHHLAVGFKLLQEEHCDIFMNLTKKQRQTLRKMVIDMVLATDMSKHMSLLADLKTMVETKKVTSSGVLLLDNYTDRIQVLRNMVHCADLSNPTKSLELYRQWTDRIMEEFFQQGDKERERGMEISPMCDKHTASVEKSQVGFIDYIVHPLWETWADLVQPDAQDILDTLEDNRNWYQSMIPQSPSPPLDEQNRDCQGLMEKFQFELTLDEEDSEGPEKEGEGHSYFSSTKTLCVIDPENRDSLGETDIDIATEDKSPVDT
3',5'-cyclic-AMP phosphodiesterase 4D (Homo sapiens), sequence (Q08499 whole entry): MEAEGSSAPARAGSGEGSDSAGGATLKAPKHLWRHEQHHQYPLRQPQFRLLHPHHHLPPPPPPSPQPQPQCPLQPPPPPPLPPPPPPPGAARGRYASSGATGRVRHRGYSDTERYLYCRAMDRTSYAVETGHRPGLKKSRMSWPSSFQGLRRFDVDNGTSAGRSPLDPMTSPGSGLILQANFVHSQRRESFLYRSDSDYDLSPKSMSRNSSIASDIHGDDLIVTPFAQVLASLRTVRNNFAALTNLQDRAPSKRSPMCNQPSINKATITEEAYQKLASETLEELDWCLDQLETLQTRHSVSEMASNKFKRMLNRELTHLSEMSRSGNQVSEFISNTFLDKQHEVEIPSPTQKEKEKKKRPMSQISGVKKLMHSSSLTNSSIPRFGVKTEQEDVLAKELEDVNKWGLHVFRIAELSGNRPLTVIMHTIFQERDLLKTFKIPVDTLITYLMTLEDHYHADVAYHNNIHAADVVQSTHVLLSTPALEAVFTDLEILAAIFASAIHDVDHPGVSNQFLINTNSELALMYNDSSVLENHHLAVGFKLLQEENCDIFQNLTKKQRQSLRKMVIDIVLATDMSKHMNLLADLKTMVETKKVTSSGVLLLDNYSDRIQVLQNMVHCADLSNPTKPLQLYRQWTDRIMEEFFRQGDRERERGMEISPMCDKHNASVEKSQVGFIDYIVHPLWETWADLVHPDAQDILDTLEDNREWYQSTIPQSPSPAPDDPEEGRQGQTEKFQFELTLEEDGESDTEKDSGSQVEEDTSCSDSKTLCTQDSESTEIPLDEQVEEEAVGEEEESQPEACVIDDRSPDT

Cc1ccc(O)c(C(=O)N[C@H]2CC[C@@H](NC(=O)c3cc(F)cnc3Oc3ccc(F)c(F)c3)CC2)c1 [UK-500001]
logD [1]: 4.27

C[C@@H]1C[C@H]2[C@@H]3C[C@H](F)C4=CC(=O)C=C[C@]4(C)[C@@]3(F)[C@@H](O)C[C@]2(C)[C@@]1(OC(=O)c1ccco1)C(=O)SCF [FLUTICASONE FUROATE]
logD [1]: 4.43
inhibition in vivo at 0.3 µmol/kg (Cavia porcellus [2]): 90%

CS(=O)(=O)Nc1ccc(C(=O)O[C@@H](Cc2c(Cl)c[n+]([O-])cc2Cl)c2ccc(OC(F)F)c(OCC3CC3)c2)cc1OCC1CC1
IC50 [3]: > 1000 nM
IC50 [4]: > 1000 nM
remaining at 1 h, 5 µM [5]: 100%
remaining at 1 h, 5 µM [6]: 100%
half-life [7]: > 4.67 h
inhibition in vivo at 0.01 µmol/kg (Cavia porcellus [8]): 47%
Ratio IC50 (U-937 [9]): > 20000
IC50 (Phosphodiesterase 3 [10]): > 1000 nM
fraction unbound at 5 h, 5 µM [11]: 0.0002
IC50 (Phosphodiesterase 4 [12]): 0.06 nM
remaining at 1 h, 1 µM [13]: 88%
inhibition in vivo at 1 µmol/kg (Cavia porcellus [14]): 83%
half-life at 1 µM [15]: 2.87 h
logD [1]: 4.48
Ratio IC50 (U-937 [16]): > 20000
inhibition (Cavia porcellus [17]): Active
remaining at 1 h, 1 µM [18]: 100%
inhibition in vivo at 3 µmol/kg (Cavia porcellus [19]): 100%
half-life [20]: 3.15 h
inhibition (Cavia porcellus [21]): Dose-dependent effect
ED50 (Cavia porcellus [21]; inhaled or nasal): 0.016 µmol/kg
Papp at 2 h, 10 µM [22]: < 1 ×10⁻⁶ cm/s
fraction unbound at 5 h, 5 µM [23]: 0.008
inhibition in vivo at 0.1 µmol/kg (Cavia porcellus [24]): 66%
Ratio IC50 (U-937 [25]): > 20000
IC50 (Phosphodiesterase 4 [26]): 0.04 nM
T1/2 [27]: > 20 h
Ratio IC50 (U-937 [28]): > 20000
T1/2 [29]: > 20 h
permeability [30]: impermeable
IC50 [31]: > 1000 nM
Ratio IC50 (U-937 [32]): > 20000
Stability [33]: Stable
half-life at 1 µM [34]: 3.95 h

COc1ccc(C(=O)O[C@@H](Cc2c(Cl)c[n+]([O-])cc2Cl)c2ccc(OC(F)F)c(OCC3CC3)c2)cc1NS(C)(=O)=O
IC50 (Phosphodiesterase 4 [12]): 0.06 nM
IC50 (Phosphodiesterase 4 [26]): 0.04 nM

O=C(OC(Cc1c(Cl)cncc1Cl)c1ccc(OC(F)F)c(OCC2CC2)c1)c1ccc(OC(F)F)c(OCC2CC2)c1 (racemic)
inhibition [35]: 0%
inhibition [36]: 58%
inhibition (Phosphodiesterase 3 [37]): 18%
IC50 (Phosphodiesterase 4 [26]): 3.45 nM

Cc1cc(C(=O)O[C@@H](Cc2c(Cl)c[n+]([O-])cc2Cl)c2ccc(OC(F)F)c(OCC3CC3)c2)ccc1NS(C)(=O)=O
IC50 (Phosphodiesterase 4 [12]): 0.41 nM
IC50 (Phosphodiesterase 4 [26]): 0.05 nM

Cc1ccc(C(=O)O[C@@H](Cc2c(Cl)c[n+]([O-])cc2Cl)c2ccc(OC(F)F)c(OCC3CC3)c2)cc1
IC50 (Phosphodiesterase 4 [12]): 0.66 nM
IC50 (Phosphodiesterase 4 [26]): 0.1 nM

O=C(O[C@@H](Cc1c(Cl)c[n+]([O-])cc1Cl)c1ccc(OC(F)F)c(OCC2CC2)c1)c1ccc(CO)c(OCC2CC2)c1
IC50 (Phosphodiesterase 4 [12]): 0.69 nM
IC50 (Phosphodiesterase 4 [26]): 0.08 nM

Reference: ChEMBL document CHEMBL3112486, “Novel class of benzoic acid ester derivatives as potent PDE4 inhibitors for inhaled administration in the treatment of respiratory diseases” (J Med Chem, 2014)
